Tests used:
[1] = Antiplatelet activity against ADP-induced human platelet in platelet rich plasma assessed as inhibition of platelet aggregation preincubated for 2 mins followed by ADP stimulation and measured for 5 mins by aggregometry; type: functional, cell-based
Outline: (§1)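 Human whole blood anticoagulated with 3.8% sodium citrate (1:9 v/v); PRP by centrifugation at 300 rpm for 20 min at room temperature, PPP at 900 rpm for 10 min. Compound in DMSO (final under 0.5%) added to PRP, 2 min at 37 °C, then ADP 10 μM. Aggregometer stirred at 900 rpm, 37 °C, calibrated with PRP and PPP, read 5 min (Born). Inhibition from maximal trace height versus DMSO vehicle.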

[2] = tested on: Platelet; assay: Potency index, ratio of ticagrelor IC50 to test compound IC50 for antiplatelet activity against ADP-induced human platelet in platelet rich plasma assessed as inhibition of platelet aggregation; type: functional
[3] = Antiplatelet activity against ADP-induced human platelet in platelet rich plasma assessed as inhibition of platelet aggregation at 10 uM preincubated for 2 mins followed by ADP stimulation and measured for 5 mins by aggregometry relative to control; type: functional; details: 7 min; outline: as §1
[4] = Antiplatelet activity against ADP-induced human platelet in platelet rich plasma assessed as inhibition of platelet aggregation at 3 uM preincubated for 2 mins followed by ADP stimulation and measured for 5 mins by aggregometry relative to control; type: functional; details: 7 min; outline: as §1
[5] = Toxicity in mouse assessed as bleeding time at 5 mg/kg, po administered via gavage measured after 1 hr by bleeding tail test (reference value: 5.2 mins); type: organism-based; details: in vivo
[6] = Stability in mouse liver microsomes measured after 1 hr; type: ADME, Microsome; details: read-out: Stability
[7] = tested on: Mus musculus; assay: Antiplatelet activity against ADP-induced platelet aggregation in mouse assessed as inhibition of platelet aggregation at 2.5 mg/kg, iv measured after 1 hr by turbidimetric method relative to control; type: functional
Outline: (§2)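 Male mice of about 20 g received compound iv (2.5 mg/kg) or orally (5 mg/kg). After 1 h, blood was drawn from the abdominal aorta into 3.8% citrate. PRP was obtained at 1000 rpm for 7 min, adjusted with PPP to about 2 × 10^6 platelets/mL and incubated 10 min at 37 °C. ADP final 5 μM; turbidimetric aggregation read, PRP as zero and PPP as 100%.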

[8] = Stability of compound in fasted-state simulated intestinal fluid incubated for 1 day; type: ADME; details: read-out: Stability
[9] = Stability of compound in PBS buffer incubated for 1 week at 37 degC; type: physicochemical; details: time 1 weeks, read-out: Stability
[10] = tested on: Mus musculus; assay: Antiplatelet activity against ADP-induced platelet aggregation in mouse assessed as inhibition of platelet aggregation at 5 mg/kg, po measured after 1 hr by turbidimetric method relative to control; type: functional; outline: as §2
[11] = Toxicity in mouse assessed as death at 1500 mg/kg, po administered via gavage measured for 14 days; type: organism-based; details: in vivo, 336 h, time 14 day
Outline: (§3)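 Single-dose oral gavage study run under GLP. Forty mice (20 male, 20 female) were randomly split into a treated group and a vehicle group of 20 each (10 male, 10 female). The vehicle group got aqueous sodium carboxymethyl cellulose.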

[12] = Toxicity in mouse assessed as blood loss at 5 mg/kg, po administered via gavage measured after 1 hr by bleeding tail test (reference value: 34.92 uL); type: organism-based; details: in vivo
[13] = Stability in mouse liver microsomes measured after 2 hrs; type: ADME, Microsome; details: read-out: Stability
[14] = molecular target: P2Y purinoceptor 12 (Homo sapiens, UniProt Q9H244); assay: Inhibition of P2Y12 receptor in human platelet assessed as reduction in ADP-induced VASP phosphorylation by flow cytometry; type: functional, cell-based
Sequence of P2Y purinoceptor 12 (Q9H244 whole entry): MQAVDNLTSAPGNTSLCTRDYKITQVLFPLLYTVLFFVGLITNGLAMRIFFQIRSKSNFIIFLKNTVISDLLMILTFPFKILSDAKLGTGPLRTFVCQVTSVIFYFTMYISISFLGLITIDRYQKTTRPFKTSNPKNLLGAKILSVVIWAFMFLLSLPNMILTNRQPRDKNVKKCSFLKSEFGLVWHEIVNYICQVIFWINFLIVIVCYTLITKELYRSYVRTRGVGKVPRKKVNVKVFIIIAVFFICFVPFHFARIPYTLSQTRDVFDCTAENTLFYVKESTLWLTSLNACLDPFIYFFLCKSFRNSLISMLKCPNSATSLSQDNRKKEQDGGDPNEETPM

[15] = Toxicity in mouse assessed as change in body weight at 1500 mg/kg, po administered via gavage measured for 14 days; type: organism-based; details: in vivo, 336 h, time 14 day; outline: as §3
[16] = Stability of compound in fasted-state simulated gastric fluid incubated for 1 day; type: ADME; details: read-out: Stability

Compound	IC50 [1] [nM]	inhibition at 10 µM [3] [%]	inhibition at 3 µM [4] [%]	further results
CCCSc1nc(N/N=C/c2ccccc2)c2nnn([C@@H]3C[C@H](O)[C@@H](O)[C@H]3O)c2n1	450	100	81.6	Ratio IC50 [2]: 2
CCCSc1nc(N/N=C/c2ccc(F)c(F)c2)c2nnn([C@@H]3C[C@H](O)[C@@H](O)[C@H]3O)c2n1	–	96.5	62.7	–
CCCSc1nc(N/N=C/c2ccccc2O)c2nnn([C@@H]3C[C@H](O)[C@@H](O)[C@H]3O)c2n1	670	92.1	83.6	–
CCCSc1nc(N/N=C/c2cccc(O)c2)c2nnn([C@@H]3C[C@H](O)[C@@H](O)[C@H]3O)c2n1	200	100	93.4	Time [5]: 10.4 min; remaining at 1 h [6]: 81.2%; inhibition in vivo at 2.5 mg/kg [7]: 62.2%; remaining at 24 h [8]: 97.4%; remaining at 168 h [9]: 98.3%; inhibition in vivo at 5 mg/kg [10]: 73.3%; Activity [11]: Non-Toxic; Activity [12]: 44.5 µL; remaining at 2 h [13]: 73.7%; IC50 [14]: 46 nM; Activity [15]: Non-Toxic; Ratio IC50 [2]: 4; remaining at 24 h [16]: 96.7%
CCCSc1nc(N/N=C/c2ccc(O)cc2)c2nnn([C@@H]3C[C@H](O)[C@@H](O)[C@H]3O)c2n1	780	100	86.3	–
CCCSc1nc(N/N=C/c2ccc(O)cc2O)c2nnn([C@@H]3C[C@H](O)[C@@H](O)[C@H]3O)c2n1	–	98.3	63.4	–
CCCSc1nc(N/N=C/c2ccccc2OC)c2nnn([C@@H]3C[C@H](O)[C@@H](O)[C@H]3O)c2n1	–	48.7	11.7	–
CCCSc1nc(N/N=C/c2ccc(OC)cc2)c2nnn([C@@H]3C[C@H](O)[C@@H](O)[C@H]3O)c2n1	1300	81.5	71.4	–
CCCSc1nc(N/N=C/c2ccc(OC)c(OC)c2)c2nnn([C@@H]3C[C@H](O)[C@@H](O)[C@H]3O)c2n1	–	78.3	33.4	–
CCCSc1nc(N/N=C/c2ccccc2Cl)c2nnn([C@@H]3C[C@H](O)[C@@H](O)[C@H]3O)c2n1	–	83.2	51.6	–
CCCSc1nc(N/N=C/c2ccc(Cl)cc2)c2nnn([C@@H]3C[C@H](O)[C@@H](O)[C@H]3O)c2n1	–	53.7	7	–
CCCSc1nc(N/N=C/c2ccc(Cl)cc2Cl)c2nnn([C@@H]3C[C@H](O)[C@@H](O)[C@H]3O)c2n1	–	50.1	–	–
CCCSc1nc(N/N=C/c2cccc([N+](=O)[O-])c2)c2nnn([C@@H]3C[C@H](O)[C@@H](O)[C@H]3O)c2n1	660	88.6	76.3	–
CCCSc1nc(N/N=C/c2ccc([N+](=O)[O-])cc2)c2nnn([C@@H]3C[C@H](O)[C@@H](O)[C@H]3O)c2n1	–	62.7	5	–
CCCSc1nc(N/N=C/c2ccccn2)c2nnn([C@@H]3C[C@H](O)[C@@H](O)[C@H]3O)c2n1	–	71.7	36.4	–
CCCSc1nc(N/N=C/c2cccs2)c2nnn([C@@H]3C[C@H](O)[C@@H](O)[C@H]3O)c2n1	400	95.4	80.5	–
CCCSc1nc(NC2CC2)c2nnn([C@@H]3C[C@H](OCCO)[C@@H](O)[C@H]3O)c2n1	–	14.8	–	–
CCCNc1nc(SCCC)nc2c1nnn2[C@@H]1C[C@H](OCCO)[C@@H](O)[C@H]1O	–	13.6	–	–
CCCSc1nc(NC2CC2)c2nnn([C@@H]3C[C@H](O)[C@@H](O)[C@H]3O)c2n1	820	86.3	–	–
CCCSc1nc(N/N=C/c2ccc(Cl)cc2)c2nnn([C@@H]3C[C@H](OCCO)[C@@H](O)[C@H]3O)c2n1	–	69.1	9.1	–
